We go through 84 variants from the RNAGym collection of RNA variant scans (doi:10.1126/science.aae0568).

Variants at the floor of the assay were thinned out.

B1: tRNA (parent)
chain: GUUCCGUUGGCGUAAUGGUAACGCGUCUCCCUCCUAAGGAGAAGACUGCGGGUUCGAGUCCCGUACGGAACG

The data set covers variants of B1. Put plainly: yeast fitness relative to wild type (ratio to wild type); higher = fitter; tRNA-Arg(CCU), competitive growth, 37 C, YPD. The method, boiled down:
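Genotype frequency changes were the basis for Darwinian fitness relative to wild type. The frequencies came from 100-nucleotide paired-end sequencing of gene amplicons from the start population and each end population of pooled yeast strains with tRNA-Arg(CCU) gene variants at the native locus. Competition ran in YPD at 37°C for 24 hours in six replicates, genotypes needed ≥ 100 starting reads, and estimates < 0.5 were set to 0.5.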
As to U3C C22G A69U, the yeast fitness came to 0.667.

As to C22G C60G, the yeast fitness worked out at 0.621.

For the variant C29U G63A A69U, the yeast fitness was found to be 0.641.

Take U16G C49G: the yeast fitness was determined as 0.636.

In the case of A42C A43G C55G G68C, the yeast fitness is ≤ 0.5.

In the case of C31G A45C, the yeast fitness stood at 0.864.

As for C5A C11U U13G C29G C33A C46A, the yeast fitness came out at 0.575.

As to G12A A65C C66U G67U, the yeast fitness amounted to 0.612.

In the case of U28A U59A, the yeast fitness came to 0.633.

As to U16C G51C C55G C62A, the yeast fitness is ≤ 0.5.

On to C29U C62G, for which the yeast fitness amounted to 0.656.

With C11G A69C A70U, the yeast fitness came out at 0.684.

Consider A14C U19G C31G C33U A42G U64C A65G, for which the yeast fitness is ≤ 0.5.

For the variant U26A G67C, the yeast fitness amounted to 0.829.

As to G18C U28C C30U A43G C55U, the yeast fitness is ≤ 0.5.

As to A20U C31U G38A A69C, the yeast fitness was ≤ 0.5.

Turning to C24U C30U C49U U53C, the yeast fitness was ≤ 0.5.

Consider G12A U19C C34G, for which the yeast fitness stood at 0.544.

For the variant U2C U32C A40C G48A, the yeast fitness was found to be 0.551.

Turning to C5U C27U A37G A40C U47A, the yeast fitness is ≤ 0.5.

Regarding G18A G25A G38A A57G, the yeast fitness was ≤ 0.5.

Turning to A15U A20C G23A C30U, the yeast fitness was ≤ 0.5.

As for G10C U26C A45G C49U C55G, the yeast fitness was ≤ 0.5.

Turning to C4A G18A C27A A37C G56A G68U, the yeast fitness was ≤ 0.5.

A14U C33A A42C G52A: the yeast fitness is 0.515.

Take U3C G44A: the yeast fitness was 0.993.

As to U7A A42C C62U, the yeast fitness was ≤ 0.5.

Consider C24G C46U C49G G51C C66G, for which the yeast fitness came to 0.639.

Turning to G10A C29G G39C, the yeast fitness is ≤ 0.5.

For U7A G9C G17C C46A G68C, the yeast fitness is ≤ 0.5.

With U3A A36G C66U, the yeast fitness is 0.666.

C24A C29G A45G C62A A69C: the yeast fitness amounted to 0.52.

Regarding C4G C5U A42G A45U C66U, the yeast fitness is ≤ 0.5.

As for C4U G9A C27G U32A G52A, the yeast fitness was ≤ 0.5.

For the variant A20G C24A C27A A42G A69C, the yeast fitness is 0.56.

In the case of U16C C46G A57U, the yeast fitness is 0.588.

In the case of U7G C22A U64C, the yeast fitness is ≤ 0.5.

On to A14U C22U A40U G44C A57C, for which the yeast fitness came out at 0.635.

Take C34A C61G: the yeast fitness is ≤ 0.5.

In the case of A37C G56A A69U, the yeast fitness worked out at 0.647.

For U28C C29U A45C, the yeast fitness was determined as 0.545.

For the variant G23A C24U G38C A70C, the yeast fitness is ≤ 0.5.

As to C24U C62A, the yeast fitness turned out to be 0.684.

C5U C22G: the yeast fitness was found to be 0.991.

Take C27G G39A C46U G67A: the yeast fitness was found to be 0.581.

Take C27G U32C A57G: the yeast fitness was found to be 0.578.

As for U7A G23C C49G C66A, the yeast fitness was ≤ 0.5.

Turning to G18A C30U G41C, the yeast fitness is ≤ 0.5.

On to G9A G10C C60U U64G, for which the yeast fitness was ≤ 0.5.

As for A21C G39A C49A, the yeast fitness was ≤ 0.5.

With G10A G17A U59G C62U, the yeast fitness is ≤ 0.5.

As to C5U G10A A36G G44C, the yeast fitness is ≤ 0.5.

Consider U2A C60G G63C, for which the yeast fitness was ≤ 0.5.

Consider C5U C31G G68C, for which the yeast fitness stood at 0.645.

Take G12C C30U: the yeast fitness was found to be 0.694.

C24G A43C G52C C55U A69C: the yeast fitness was ≤ 0.5.

Regarding G9C C22A G48C G63C, the yeast fitness was ≤ 0.5.

As for C33U A45C C49U, the yeast fitness was 0.652.

As for U3C C27G G48C, the yeast fitness amounted to 0.522.

Turning to G6C C11U U19C G44C G68A, the yeast fitness was ≤ 0.5.

As to C4G G10C G12C A21C G48C, the yeast fitness is ≤ 0.5.

Turning to C4A G17A C62U, the yeast fitness worked out at 0.556.

In the case of U3C G44C C60G, the yeast fitness was found to be 0.562.

Consider U2G A21G A65G, for which the yeast fitness amounted to 0.663.

With G9A A36C A45C, the yeast fitness is 0.602.

As to U16C C33U G58A, the yeast fitness is ≤ 0.5.

Turning to C5G C11U G25C G52U A70C, the yeast fitness was ≤ 0.5.

As for U19C C22G G63C G68U, the yeast fitness is ≤ 0.5.

For A42C A70C, the yeast fitness was determined as 1.02.

Regarding C22G C30U C49A A57U C61U, the yeast fitness is 0.548.

Regarding U13G U16C C55A, the yeast fitness was ≤ 0.5.

For the variant C30A C61A A65G C66G A70G, the yeast fitness was ≤ 0.5.

For G12A U16A C27G, the yeast fitness was ≤ 0.5.

As for U2C C5G C46U U54G A65C, the yeast fitness was ≤ 0.5.

Consider C5G A37U A43C A65U, for which the yeast fitness was ≤ 0.5.

With C4U G9A C11U C34A C55A A65C, the yeast fitness is ≤ 0.5.

For A15C G52A A70U, the yeast fitness is ≤ 0.5.

For the variant A21C C31G, the yeast fitness turned out to be 0.657.

Take U7A U16C G17A C29U C31A C66G G67U: the yeast fitness is ≤ 0.5.

Regarding U8A C34U C61A, the yeast fitness was ≤ 0.5.

Turning to U16G U19C U28C, the yeast fitness was 0.986.

On to C4U U26G G44A, for which the yeast fitness is 0.591.

Take U7C A14G: the yeast fitness stood at 0.86.

In the case of A21G G23A C31U, the yeast fitness stood at 0.528.
